Assay outcomes deposited in PubChem BioAssay by several laboratories.
Shown is part of a subset that was picked to be rich in hits.
Dynein transport: dynein cargo transport inhibition; z-score, hits read low; 3617.4 mouse cells, GR-EGFP nuclear translocation imaging; test concentration mostly 20 µM; stimulated with dexamethasone, 1 µM; hits give low values; 220,000 compounds, 0.47% hits; AID 1381;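 active means plate z-score of nuclear minus cytoplasmic receptor signal below a set negative limit, without overly bright fluorescence or cell loss, cut at about -3.5 in these data, passing the limit was not always enough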;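 further: z-score of nuclear minus cytoplasmic ring GR-EGFP intensity difference per well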
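Buffer or medium: Induction medium lacking tetracycline, stripped serum | Also added: Dexamethasone agonist, 1.0 µM final, for 30 min | Timing: 48 h induction, 1 h compound, 30 min dex at 37 °C | Detection: Formaldehyde fixation, Hoechst nuclear stain, 10x automated fluorescence imaging | Measure: Nuclear versus cytoplasmic GR-EGFP signal, averaged per well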
CHOP inhibitor: blocks CHOP induction under ER stress. CHO-K1 CHOP-promoter luciferase, tunicamycin-induced, 15-18 h. inhibition, % at 10 µM. 220,000 compounds, 3.8% hits. AID 2732;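 active means compounds that reduced the stress-induced luciferase reporter signal by more than about 70% of percent inhibition, limit read from the data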
T cruzi repl: T. cruzi replication inhibition. T. cruzi beta-gal in NIH3T3, luminescence, 90 h. inhibition, % (test concentration not listed). 300,000 compounds, 1.4% hits. AID 1885;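 active means mean inhibition across valid replicates above about 55%, limit read from the data; inconclusive means mean below that limit but half or more replicates reach it; inactive means mean below it, under half of replicates reach it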;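 further: signal also drops with host cell toxicity which is not excluded here; higher percent means less beta-gal luminescence so fewer parasites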
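Incubation – ≥90 h infection period, 3 h prior cell attachment · System – NIH/3T3 fibroblasts plus reporter T. cruzi · Doses – compound pinned at 50 nL/well, DMSO · Read-out basis – percent inhibition of parasite-derived β-gal signal · Signal – luminescent β-galactosidase signal after 60 min lysis · Also added – 5000 T. cruzi trypomastigotes/well · Medium – Low-serum DMEM with 2% FBS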
Lmaj promast: Leishmania major promastigote growth inhibition; AID 1063; Leishmania major promastigotes, resazurin fluorescence viability; 200,000 compounds, 9% hits; inhibition, % at 10 µM; in the data active means inhibition above about 50%;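 further: promastigotes grown with compound for 44 hours at 28 °C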
UPR XBP1 act: activators of adaptive arm of unfolded protein response (XBP1). 330,000 compounds, 0.33% hits. AID 463104. CHO-XBP1 luciferase reporter, IRE1-XBP1 UPR activation, luminescence; percent of tunicamycin response, DMSO as zero. activation, % at 20 µM;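 active means versus positive control, 20 µM dose yields 30% or more activation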
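Material: CHO-XBP1 cells stably carrying IRE1-XBP1-driven luciferase reporter / Amount: 1000 cells per well / Compound: 20 µM, 1% DMSO / Times: 6 h treatment, 37 °C / Detection: luciferase luminescence / Measure: % activation of reporter signal versus tunicamycin and DMSO controls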
CHOP UPR activ: activators of apoptotic arm of unfolded protein response (CHOP). CHO-CHOP luciferase reporter, UPR activation, luminescence; percent of tunicamycin response over DMSO baseline. activation, % at 10 µM. 330,000 compounds, 0.34% hits. AID 449763;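 active means at 10 µM dose, activation of 40% or more, normalized to positive control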
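Test system: CHO CHOP reporter cells. Input: 500 CHO-CHOP cells per well. Medium: F12 with 10% FBS. Technique: luciferase luminescence. Measure: percent activation relative to tunicamycin control. Dosing: 10 µM compound, 0.5% DMSO. Timing: 16-18 h cell attachment, then 6 h compound exposure, 37 °C.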
A number is an active result; - = inactive; ? = inconclusive; . = no result given.

SMILES	Dynein transport	CHOP inhibitor	T cruzi repl	Lmaj promast	UPR XBP1 act	CHOP UPR activ
CCOC(=O)c1ccc(N2CCN(c3ccccc3F)CC2)c(NC(=O)Nc2cccc(OC)c2)c1	-	-	69.6	-	-	-
NS(=O)(=O)c1ccc(NC(=O)COC(=O)CCc2ccc(S(=O)(=O)N3CCOCC3)cc2)cc1	-	-	-	.	-	-
COc1cc(CNCc2ccco2)ccc1OCc1ccccc1	-	-	-	99.6	-	-
O=C(O)c1ccc(/C=N/Nc2nc3ccccc3[nH]2)cc1	-	-	-	.	-	-
C=CCNC(=S)NNc1nc2c(c(=O)[nH]1)C1(CCCCC1)Cc1ccccc1-2	-	93	-	-	-	-
Cc1nc2cc(N3CCN(C)CC3)c(NC(=O)Cc3ccccc3)cc2c(=O)n1Cc1ccccc1	-	-	-	89	-	-
CN1CCN(CC2(O)CCN(S(=O)(=O)c3ccc(Cl)cc3)CC2)CC1	-	-	72	100	-	-
CCC(C)(C)n1nnnc1C(c1ccc(O)c(OC)c1)N1CCc2ccccc2C1 (stereo not drawn)	-	-	-	-	-	42
CC(C)(C)c1ccc(-c2cc(N)n[nH]2)cc1	-	91	-	-	-	-
Cc1cc(Nc2ccc(Cl)cc2)n(-c2cccc(Cl)c2)n1	-	72	-	-	-	-
CCC(C)c1ccccc1OCCCCN1CCCC1 (stereo not drawn)	-	-	-	99	-	-
CN(C)c1ccc(/C=N/N=C(N)N)cc1[N+](=O)[O-]	-	-	77.7	-	-	-
COc1ccccc1-c1sc2ccccc2c1C#Cc1ccc(N(C)C)cc1	.	.	.	.	-	-
CC(C)(C)N1C(=O)c2ccccc2NC(=O)N1Cc1ccccc1	-	-	-	-	-	-
CC(C)(C)c1ccc(C(=O)COC(=O)CN2C(=O)NC3(CCCC3)C2=O)cc1	.	.	-	.	-	-
N=c1n(Cc2ccccc2)c2ccccc2n1Cc1ccccc1	-	-	-	98.8	-	-
Cc1ccc(-c2cc3nc(-c4ccc(Br)cc4)cc(N)n3n2)cc1	-	-	-	-	-	-
CCOc1ccc(Oc2ccc(NC(=O)CSc3nncn3C)cc2)cc1	.	.	.	.	-	-
Cc1ccc(NS(=O)(=O)c2ccc(C(=O)NNC(=O)c3ccccc3O)cc2)cc1	.	.	-	.	-	-
O=C1[C@@H](Oc2ccccc2)[C@@H](c2cccnc2)N1c1ccccc1	.	.	.	.	-	-
COC(=O)c1ccccc1NC(=S)N(Cc1ccc2c(c1)OCO2)Cc1cc2ccc(C)cc2[nH]c1=O	-	-	-	97.4	-	-
CC1CCCC1/C(=N/O)c1ccccc1 (stereo not drawn)	.	.	-	.	-	-
COCCN1C=C(C(=O)OC)C(c2cc3c(cc2Br)OCO3)C(C(=O)OC)=C1	-	-	-	62	-	-
CCOC(=O)C1=C(C)NC(C)=C(C(=O)OCC)C1C	-	-	-	-	-	-
COc1ccc(-c2cn3c(C)c(C(=O)Nc4cccc(NC(C)=O)c4)sc3n2)cc1	-	-	-	-	-	-
SMILES	Dynein transport	CHOP inhibitor	T cruzi repl	Lmaj promast	UPR XBP1 act	CHOP UPR activ
CC1CN(CC(=O)N2CCc3[nH]c4ccccc4c3C2)CC(C)O1 (stereo not drawn)	-	-	-	-	-	-
CCOC(=O)c1c(NC(=O)C2=C(C)NC(=S)NC2c2ccc(F)cc2)sc(C)c1C (stereo not drawn)	-	-	-	82.0	-	-
CCN1C(=O)C(CC(=O)Nc2ccc(OC)cc2)N(CCc2ccc(F)cc2)C1=S (stereo not drawn)	-	-	-	-	-	-
COc1ccc(OCC(O)CN2CCN(Cc3ccc4c(c3)OCO4)CC2)cc1 (stereo not drawn)	-	-	-	99	-	-
Cc1occc1-c1nnc(SCC(=O)Nc2nc(-c3ccccc3)cs2)o1	-	72.4	-	-	-	-
CC1=CC(C)(C)N(S(=O)(=O)c2ccc(C)cc2)c2ccccc21	-	.	-	100.0	-	-
NC(=S)N/N=C/c1ccc(-c2cc(Cl)ccc2Cl)o1	-	-	67.3	100.4	-	-
COc1cccc(OCCOCC(O)CN2CCN(Cc3ccc(Cl)cc3)CC2)c1 (stereo not drawn)	-	-	-	52	-	-
CC1CC(C)CN(CCOc2ccc(Cl)cc2Cl)C1 (stereo not drawn)	-	-	-	97	-	-
CCC1CCc2sc(C(=O)NCC(c3ccc(OC)cc3)N3CCCC3)cc2C1 (stereo not drawn)	.	.	66	.	-	-
CCCOc1ncnc2c1[nH]c1ccccc12	-	72	-	-	-	-
COc1ccc(NS(=O)(=O)c2ccc(Cl)c(NC(=O)c3ccccc3F)c2)cc1	.	.	.	.	-	-
COCC(=O)N1CCC(n2nccc2NC(=O)CCOc2ccccc2)CC1	.	.	-	.	-	-
CCN1CCN(c2cc(C)c3cc(NC(=S)N4CCOCC4)ccc3n2)CC1	-	-	-	-	-	-
CCN(CC)S(=O)(=O)c1ccc(NC(=O)Nc2cccc(C(F)(F)F)c2)cc1	-	-	76.2	-	-	-
CC(=O)Nc1ccc(-c2nnc(SCC(=O)n3c4c(c5ccccc53)CCCC4)n2C)cc1	-	78.4	-	-	.	.
Cc1ccc2nc(-c3ccccc3)c(CN3CCSCC3)n2c1	-	-	-	63	-	-
Cc1ccc(OC(C)C(=O)N2CC(=O)Nc3ccccc32)c(C)c1 (stereo not drawn)	.	.	-	.	-	-
COc1ccc(Cl)cc1Nc1cc(C)nc2ccccc12	.	.	-	.	-	-
CC(C)(C)OC(=O)C[C@H]1C/C=C\C[C@@H](CC(=O)N(CCO)Cc2ccccc2)C(=O)N2CCC[C@H]2COC1=O	.	.	.	.	-	-
CCOC(=O)N1CCN(C(=O)CSCC(=O)Nc2nc(-c3ccc(OC)cc3)cs2)CC1	-	-	-	-	-	-
O=C(Nc1sc2c(c1C(=O)O)CCC2)c1ccco1	-	-	-	-	-	-
COc1cccc(NC(=O)CN(C)C(C)C(=O)N2CCCCC2)c1 (stereo not drawn)	.	.	.	.	-	-
CC(C)(C)OC(=O)[C@H](Cc1ccccc1)NC(=O)c1[nH]cnc1C(=O)Nc1cccc(Cl)c1	-	-	-	.	-	-
CCN(CC)CCNc1nc2cc(OC)c(OC)cc2c2nc(-c3ccccc3)nn12	-	-	64.7	100.5	-	-
CCCCN(C)C1CCN(C(=S)Nc2ccc(OCC)cc2)CC1	-	-	-	82.4	-	-
O=C(CSc1nnc(-c2ccncc2)n1Cc1ccco1)Nc1nc(-c2ccccc2)cs1	-	77.2	-	-	-	-
CCC(C)[C@H]1CNC(=S)N1CCC12CC3CC(CC(C3)C1)C2 (stereo partly drawn)	-	80.5	-	.	-	-
COC(=O)C1=C(O)/C(=C\c2ccc(CNS(=O)(=O)c3ccccc3)o2)N=C1C	-	-	-	-	-	-
CCCCCc1c(C)[nH]c2nc3ccccc3n2c1=O	.	.	-	.	-	-
